Source: paper PMC5696082 (Analytical biochemistry, 2017)

Columns and labels:
hCE3 [1] = target: T1, hCE3 (Homo sapiens, UniProt Q6UWW8); test: Potency of esterase inhibitors, hCE3; format: biochemical
T1 sequence (Q6UWW8 27-571): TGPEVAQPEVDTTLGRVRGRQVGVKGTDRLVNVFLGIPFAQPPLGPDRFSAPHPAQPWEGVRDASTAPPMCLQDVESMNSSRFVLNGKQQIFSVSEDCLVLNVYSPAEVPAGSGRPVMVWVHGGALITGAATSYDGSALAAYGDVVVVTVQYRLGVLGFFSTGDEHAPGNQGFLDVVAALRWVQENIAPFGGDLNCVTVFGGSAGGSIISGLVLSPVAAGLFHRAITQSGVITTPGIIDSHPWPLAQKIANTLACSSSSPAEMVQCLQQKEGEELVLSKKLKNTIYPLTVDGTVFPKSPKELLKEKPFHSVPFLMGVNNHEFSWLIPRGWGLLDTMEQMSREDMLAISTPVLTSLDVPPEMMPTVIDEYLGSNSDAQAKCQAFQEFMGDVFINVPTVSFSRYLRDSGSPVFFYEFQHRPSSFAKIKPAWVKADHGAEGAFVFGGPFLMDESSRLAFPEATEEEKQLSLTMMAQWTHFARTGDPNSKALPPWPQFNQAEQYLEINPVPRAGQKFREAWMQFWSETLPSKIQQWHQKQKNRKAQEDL

AADAC = target: T2, AADAC (Homo sapiens, UniProt P22760); test: Potency of esterase inhibitors, AADAC; format: biochemical
T2 sequence (P22760 1-399): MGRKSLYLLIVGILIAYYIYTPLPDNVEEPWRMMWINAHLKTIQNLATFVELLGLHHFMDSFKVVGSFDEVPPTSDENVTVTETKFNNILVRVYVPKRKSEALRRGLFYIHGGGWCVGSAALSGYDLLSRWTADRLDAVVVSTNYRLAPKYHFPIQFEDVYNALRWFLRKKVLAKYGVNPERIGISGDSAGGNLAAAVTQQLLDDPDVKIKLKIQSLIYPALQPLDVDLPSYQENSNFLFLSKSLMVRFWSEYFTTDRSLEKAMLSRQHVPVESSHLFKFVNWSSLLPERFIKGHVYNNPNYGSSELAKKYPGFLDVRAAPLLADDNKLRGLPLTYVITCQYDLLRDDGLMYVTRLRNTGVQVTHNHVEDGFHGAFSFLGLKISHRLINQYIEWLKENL

hCE1 [2] = target: T3, hCE1 (Homo sapiens, UniProt P23141); test: Potency of esterase inhibitors, hCE1; format: biochemical
T3 sequence (P23141 18-567): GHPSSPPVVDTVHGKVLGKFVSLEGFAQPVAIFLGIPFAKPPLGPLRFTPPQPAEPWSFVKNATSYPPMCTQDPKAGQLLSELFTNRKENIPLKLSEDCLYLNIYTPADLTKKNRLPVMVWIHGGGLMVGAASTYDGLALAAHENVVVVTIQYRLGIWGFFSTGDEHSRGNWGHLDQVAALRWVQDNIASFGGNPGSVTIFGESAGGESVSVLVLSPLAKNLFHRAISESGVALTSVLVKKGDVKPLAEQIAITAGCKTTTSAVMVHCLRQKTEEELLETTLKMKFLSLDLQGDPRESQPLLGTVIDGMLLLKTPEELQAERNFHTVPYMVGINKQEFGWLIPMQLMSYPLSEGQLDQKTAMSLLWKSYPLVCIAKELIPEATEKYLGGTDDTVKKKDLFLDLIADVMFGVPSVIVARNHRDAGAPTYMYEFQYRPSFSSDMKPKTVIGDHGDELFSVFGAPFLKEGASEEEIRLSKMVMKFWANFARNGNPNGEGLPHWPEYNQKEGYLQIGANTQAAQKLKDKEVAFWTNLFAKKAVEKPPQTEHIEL

FAAH [3] = target: T4, FAAH (Homo sapiens, UniProt O00519); test: Potency of esterase inhibitors, FAAH; format: biochemical
T4 sequence (O00519 1-579): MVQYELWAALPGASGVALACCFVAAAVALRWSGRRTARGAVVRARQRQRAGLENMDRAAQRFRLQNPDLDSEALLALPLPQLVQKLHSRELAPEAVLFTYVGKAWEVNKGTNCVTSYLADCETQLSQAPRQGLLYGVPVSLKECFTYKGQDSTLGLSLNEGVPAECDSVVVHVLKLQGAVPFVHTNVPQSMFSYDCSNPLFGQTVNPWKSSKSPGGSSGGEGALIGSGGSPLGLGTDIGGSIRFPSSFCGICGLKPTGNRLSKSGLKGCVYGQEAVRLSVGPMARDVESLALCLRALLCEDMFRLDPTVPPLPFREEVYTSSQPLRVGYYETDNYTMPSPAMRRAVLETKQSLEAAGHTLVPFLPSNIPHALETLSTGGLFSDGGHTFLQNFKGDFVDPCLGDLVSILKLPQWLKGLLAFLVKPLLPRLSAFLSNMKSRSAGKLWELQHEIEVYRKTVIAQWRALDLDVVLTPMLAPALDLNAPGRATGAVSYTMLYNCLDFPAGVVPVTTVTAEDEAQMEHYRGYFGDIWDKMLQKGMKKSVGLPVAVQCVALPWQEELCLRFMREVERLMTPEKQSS

PON1 = PON1 (Homo sapiens, UniProt P27169); test: Potency of esterase inhibitors, PON1; format: biochemical
Chain of PON1 (P27169 whole entry, species assumed): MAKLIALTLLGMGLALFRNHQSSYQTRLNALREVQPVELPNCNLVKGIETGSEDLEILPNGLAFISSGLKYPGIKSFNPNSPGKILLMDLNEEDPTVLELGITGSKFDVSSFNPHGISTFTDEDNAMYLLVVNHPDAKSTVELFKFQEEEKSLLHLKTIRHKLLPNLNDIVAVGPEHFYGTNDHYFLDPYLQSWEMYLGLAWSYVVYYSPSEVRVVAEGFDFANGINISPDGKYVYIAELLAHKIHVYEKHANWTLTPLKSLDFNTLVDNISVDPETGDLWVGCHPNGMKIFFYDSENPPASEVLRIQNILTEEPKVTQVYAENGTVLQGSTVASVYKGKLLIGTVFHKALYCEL
Outline: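 PON1 used as crude lysate of baculovirus-infected insect cells in PBS. Added to 2-fold serial inhibitor dilutions (top concentration at most 100 µM) and preincubated 5 min. Cyanohydrin ester substrate then added to 50 µM final, DMSO ≤2%, in 100 mM phosphate pH 8, 0.1 mg/mL BSA, 37°C. Fluorescence (ex 330/em 465 nm) read kinetically for 10 min. IC50 from linear regression of log[inhibitor] against % remaining activity; triplicates, single experiment.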

Liver S9 = test: Substrate hydrolysis by pooled tissue S9, liver; format: biochemical, human
Outline: (§1)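 Commercial pooled human tissue S9 fraction added to substrate at 50 µM final in 100 mM sodium phosphate, pH 8.0, 0.1 mg/mL BSA. Fluorescence monitored every 30 s for at least 10 min at 37°C. Specific activity given as the mean of triplicates in one experiment, or mean ± standard deviation of 3 independent experiments run in triplicate.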

Kidney S9 = test: Substrate hydrolysis by pooled tissue S9, kidney; format: biochemical, human
Outline: as §1

Lung S9 = test: Substrate hydrolysis by pooled tissue S9, lung; format: biochemical, human
Outline: as §1

hCE3 [4] = target: T1, hCE3; test: Specific activity of hCE3 towards substrates; format: biochemical
Outline: (§2)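 Enzymes expressed in baculovirus-infected High Five cells: hCE1 CHAPS-solubilised from the 100,000 g pellet, then DEAE-purified; hCE2/hCE3 crude soluble fraction; FAAH crude insoluble fraction. Substrate added to 50 µM final in 100 mM sodium phosphate pH 8.0, 0.1 mg/mL BSA, 1% DMSO. Fluorescence read every 30 s for ≥10 min at 37°C. Rates corrected for estimated purity: hCE1 25%, hCE2 4%, hCE3 3.5% (3% in footnotes), FAAH 6.9%. Triplicates.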

[5] = Background hydrolysis of substrates in phosphate buffer; format: physicochemical; settings: phosphate buffer 100 mM, pH 8, 0.1 mg/mL BSA
Intestine S9 = test: Substrate hydrolysis by pooled tissue S9, intestine; format: biochemical, human
Outline: as §1

hCE1 [6] = target: T3, hCE1; test: Limit of detection and quantification for hCE1 using partially purified enzyme; format: biochemical; settings: [S] = 50 µM; for LOD for hCE1: S/N > 3; for LOQ for hCE1: S/N > 9
Outline: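 Partially purified recombinant hCE1, without any matrix, diluted into wells with substrate at 50 µM. Assay run in 100 mM sodium phosphate, pH 8, 0.1 mg/mL BSA, 1% DMSO, at 37°C. S/N taken as mean signal of enzyme wells over the SD of […], quadruplicates in one experiment. LOD set as the lowest level with S/N > 3; LOQ as S/N > 9.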

hCE2 [7] = target: T5, hCE2 (Homo sapiens, UniProt O00748); test: Specific activity of hCE2 towards substrates; format: biochemical
T5 sequence (O00748 27-559): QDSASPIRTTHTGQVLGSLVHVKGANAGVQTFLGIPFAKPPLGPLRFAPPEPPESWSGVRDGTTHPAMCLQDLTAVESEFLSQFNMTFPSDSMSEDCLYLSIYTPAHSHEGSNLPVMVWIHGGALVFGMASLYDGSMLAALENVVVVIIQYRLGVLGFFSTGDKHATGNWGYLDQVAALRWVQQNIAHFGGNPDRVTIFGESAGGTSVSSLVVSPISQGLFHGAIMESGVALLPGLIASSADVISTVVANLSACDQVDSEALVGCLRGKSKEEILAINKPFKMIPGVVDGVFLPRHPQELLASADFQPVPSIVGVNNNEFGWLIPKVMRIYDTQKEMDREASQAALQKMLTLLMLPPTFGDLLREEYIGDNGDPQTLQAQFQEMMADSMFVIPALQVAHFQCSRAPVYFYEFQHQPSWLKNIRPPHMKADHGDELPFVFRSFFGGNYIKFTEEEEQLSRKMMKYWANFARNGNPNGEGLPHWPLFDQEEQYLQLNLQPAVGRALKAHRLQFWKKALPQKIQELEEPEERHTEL
Outline: as §2

hCE1 [8] = target: T3, hCE1; test: Specific activity of hCE1 towards substrates; format: biochemical
Outline: as §2

FAAH [9] = target: T4, FAAH; test: Specific activity of FAAH towards substrates; format: biochemical; settings: Table 2; [S] = 50 µM, 37°C, pH 8; estimated 6.9% purity
Outline: as §2

hCE2 [10] = target: T5, hCE2; test: Potency of esterase inhibitors, hCE2; format: biochemical
[11] = Kinetic mode (30 s intervals for 30 minutes)

COc1ccc(C(=O)C(=O)c2ccccc2Cl)cc1OC [2-chloro-3’,4’- dimethoxybenzil, 2-chloro-3’,4’-dimethoxybenzil]
IC50 (hCE3 [1]): > 100 µM | IC50 (AADAC): > 100 µM | IC50 (hCE1 [2]): 2.5 µM | IC50 (FAAH [3]): 7.6 µM | IC50 (PON1): 25 µM

COc1ccc2cc(C(C#N)OC(C)=O)ccc2c1 (stereo not drawn) [CMNA, cyano(6-methoxynaphthalen-2-yl)methyl acetate]
Hydrolysis Specific Activity (Liver S9): 180 ± 30 pmol/min/µg | Hydrolysis Specific Activity (Kidney S9): 15 ± 5 pmol/min/µg | Hydrolysis Specific Activity (Lung S9): 13 ± 1 pmol/min/µg | hCE3 Specific activity (hCE3 [4]; Table 2, [S] = 50 µM, 37°C, pH 8, estimated 3% purity): 150 pmol/min/µg | Hydrolysis Specific Activity (hCE3 [4]; Table 6, hCE3): 150 pmol/min/µg | Rate of background hydrolysis [5]: 20 pmol/min | Hydrolysis Specific Activity (Intestine S9): 74 ± 3 pmol/min/µg | LOD for hCE1 (hCE1 [6]; Endpoint mode 1 hour): 0.98 ng | LOQ for hCE1 (hCE1 [6]; Endpoint mode 1 hour): 7.8 ng | LOD for hCE1 (hCE1 [6]; Endpoint mode 4 hours): 3.9 ng | LOD for hCE1 (hCE1 [6]; Endpoint mode 24 hours): 0.06 ng | LOD for hCE1 (hCE1 [6]; [11]): 2.0 ng | LOQ for hCE1 (hCE1 [6]; [11]): 3.9 ng | hCE2 Specific activity (hCE2 [7]; Table 2, [S] = 50 µM, 37°C, pH 8, estimated 4% purity): 11000 pmol/min/µg | Hydrolysis Specific Activity (hCE2 [7]; Table 6, hCE2): 11,000 pmol/min/µg | hCE1 Specific activity (hCE1 [8]; Table 2, [S] = 50 µM, 37°C, pH 8, estimated 25% purity): 3000 pmol/min/µg | Hydrolysis Specific Activity (hCE1 [8]; Table 6, hCE1): 3,000 pmol/min/µg | FAAH Specific activity (FAAH [9]): 13 pmol/min/µg

NC(Cc1cc(I)c(Oc2cc(I)c(O)c(I)c2)c(I)c1)C(=O)O (stereo not drawn) [Thyroxine]
IC50 (hCE3 [1]): 23 µM | IC50 (AADAC): 0.73 µM | IC50 (hCE1 [2]): 1.5 µM | IC50 (hCE2 [10]): 16 µM | Selectivity hCE2/hCE1 (hCE2 [10]; from IC50 values): 0.094 | IC50 (FAAH [3]): > 100 µM | IC50 (PON1): 2.1 µM
